This assay has as its target T1, NaLdpA (Novosphingobium aromaticivorans, UniProt Q2G4I2).
T1 sequence (Q2G4I2 1-243): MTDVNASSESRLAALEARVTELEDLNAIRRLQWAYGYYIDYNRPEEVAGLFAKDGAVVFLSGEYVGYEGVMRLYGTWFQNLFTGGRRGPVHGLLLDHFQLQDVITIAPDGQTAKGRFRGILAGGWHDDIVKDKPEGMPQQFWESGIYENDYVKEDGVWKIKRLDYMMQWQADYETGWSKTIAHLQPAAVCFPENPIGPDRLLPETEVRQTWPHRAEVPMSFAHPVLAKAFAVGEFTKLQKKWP
Nature of the assay: spectrophotometric lignostilbene production, product inhibition. The class given is biochemical. In outline: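 Recombinant polyHis-tagged enzyme expressed in E. coli, purified by chromatography and stored at −80 °C. Reactions were run in air-saturated MOPS (I = 0.1 M), pH 7.0, at 25 °C. Erythro-DGPD substrate concentration was varied, with lignostilbene added at 0, 1, 2, 4 or 10 μM.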

Take `COc1cc(/C=C/c2ccc(O)c(OC)c2)ccc1O` [lignostilbene]: the affinity, expressed as Ki, was 330 ± 30 nM.

The term Ki denotes a dissociation constant, usually derived from enzyme kinetics or from competition with a known ligand. Read a high Ki as a looser hold on the target.

Source of the values: article PMC9942872 (Proceedings of the National Academy of Sciences of the …, 2023).
